Measurements reported in ChEMBL document CHEMBL4043244, “Diverse amide analogs of sulindac for cancer treatment and prevention” (Bioorg Med Chem Lett, 2017).

Assays:
Assay type in all cases: functional
HT-29 = test: Growth inhibition of human HT-29 cells after 72 hrs by CellTiter-Glo reagent based assay; settings: HT-29, 72 h
Summary of the method: (§1)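 Cancer cell lines (PC3 prostate, HT29 colorectal carcinoma, MDA-MB-231 breast) were screened by quantitative high-throughput screening in whole cells, and CC50 values were derived.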

PC-3 = test: Growth inhibition of human PC3 cells after 72 hrs by CellTiter-Glo reagent based assay; settings: PC-3, 72 h; summary of the method: as §1
MDA-MB-231 = test: Growth inhibition of human MDA-MB-231 cells after 72 hrs by CellTiter-Glo reagent based assay; settings: MDA-MB-231, 72 h; summary of the method: as §1

Compound | CC50 (HT-29) | CC50 (PC-3) | CC50 (MDA-MB-231)
CC1=C(CC(=O)NCCC(C)C)c2cc(F)ccc2/C1=C\c1ccc([S+](C)[O-])cc1 (stereo unspecified) | 17.7 µM | 20.2 µM | 27.7 µM
CSc1ccc(/C=C2/C(C)=C(CC(=O)NCc3cccs3)c3cc(F)ccc32)cc1 | 2.16 µM | 11 µM | 5.66 µM
CSc1ccc(/C=C2/C(C)=C(CC(=O)N(C)CCN(C)S(=O)(=O)c3cccc4ccccc34)c3cc(F)ccc32)cc1 | 16.2 µM | > 50 µM | > 50 µM
CC1=C(CC(=O)NCc2ccccc2)c2cc(F)ccc2/C1=C\c1nc2ccccc2s1 | 23.6 µM | > 50 µM | 19.6 µM
CC1=C(CC(=O)N2CCN(CCCN(C)C)CC2)c2cc(F)ccc2/C1=C\c1ccc([S+](C)[O-])cc1 (stereo unspecified) | 23.8 µM | > 50 µM | 46.2 µM
CSc1ccc(/C=C2/C(C)=C(CC(=O)N(C)CCN(C)S(=O)(=O)c3ccccc3)c3cc(F)ccc32)cc1 | 8.82 µM | > 50 µM | > 50 µM
CC1=C(CC(=O)N(C)CCN(C)C(=O)[C@@H](N)C(C)C)c2cc(F)ccc2/C1=C\c1ccc([S+](C)[O-])cc1 (stereo partly specified) | 30.2 µM | > 50 µM | > 50 µM
CSc1ccc(/C=C2/C(C)=C(CC(=O)N3CCN(C)CC3)c3cc(F)ccc32)cc1 | 4.29 µM | 13.4 µM | 11.5 µM
CCN1CCC[C@H]1CNC(=O)CC1=C(C)/C(=C/c2ccc(SC)cc2)c2ccc(F)cc21 | 1.16 µM | 4.64 µM | 3.72 µM
CSc1ccc(/C=C2/C(C)=C(CC(=O)N(C)CCN(C)S(=O)(=O)c3ccc4ccccc4c3)c3cc(F)ccc32)cc1 | 35.3 µM | > 50 µM | > 50 µM
CC1=C(CC(=O)N(C)CCN(C)S(=O)(=O)c2cccc3ccccc23)c2cc(F)ccc2/C1=C\c1ccc([S+](C)[O-])cc1 (stereo unspecified) | 3.99 µM | 8.96 µM | 29.1 µM
CSc1ccc(/C=C2/C(C)=C(CC(=O)NCc3ccccc3)c3cc(F)ccc32)cc1 | 1.52 µM | 16.4 µM | 3.61 µM
CSc1ccc(/C=C2/C(C)=C(CC(=O)NCCC3CCCN3C)c3cc(F)ccc32)cc1 (stereo unspecified) | 1.41 µM | 4.33 µM | 3.75 µM
CCN1CCC[C@H]1CNC(=O)CC1=C(C)/C(=C/c2ccc([S+](C)[O-])cc2)c2ccc(F)cc21 (stereo partly specified) | 19 µM | > 50 µM | > 50 µM
CC1=C(CC(=O)NCCN(C)C)c2cc(F)ccc2/C1=C\c1ccncc1 | 6.89 µM | 28.9 µM | 18.1 µM
COC(=O)[C@H](C)NC(=O)CC1=C(C)/C(=C/c2ccc(SC)cc2)c2ccc(F)cc21 | 23.9 µM | > 50 µM | 38.9 µM
CC1=C(CC(=O)N(C)CCN(C)S(=O)(=O)c2ccc3ccccc3c2)c2cc(F)ccc2/C1=C\c1ccc([S+](C)[O-])cc1 (stereo unspecified) | 6.35 µM | 7.52 µM | 32.1 µM
CC1=C(CC(=O)NCCN(C)C)c2cc(F)ccc2/C1=C\c1ccc(S(C)(=O)=O)cc1 | 12.7 µM | > 50 µM | 37.5 µM
CC1=C(CC(=O)NCc2ccco2)c2cc(F)ccc2/C1=C\c1ccc([S+](C)[O-])cc1 (stereo unspecified) | 1 µM | > 50 µM | 2.73 µM
CSc1ccc(/C=C2/C(C)=C(CC(=O)N3CCNCC3)c3cc(F)ccc32)cc1 | 2.47 µM | 6.5 µM | 3.69 µM
CSc1ccc(/C=C2/C(C)=C(CC(=O)NCCN3CCNCC3)c3cc(F)ccc32)cc1 | 2.98 µM | 6.66 µM | 7.66 µM
CSc1ccc(/C=C2/C(C)=C(CC(=O)N(C)CCN(C)S(=O)(=O)c3cccc4c(N(C)C)cccc34)c3cc(F)ccc32)cc1 | > 50 µM | > 50 µM | > 50 µM
CSc1ccc(/C=C2/C(C)=C(CC(=O)NCCN3CCCC3)c3cc(F)ccc32)cc1 | 1.81 µM | 5.27 µM | 3.78 µM
CCS(=O)(=O)N(C)CCN(C)C(=O)CC1=C(C)/C(=C/c2ccc(SC)cc2)c2ccc(F)cc21 | 4.2 µM | 14.3 µM | 10.1 µM

Compound | CC50 (HT-29) | CC50 (PC-3) | CC50 (MDA-MB-231)
CSc1ccc(/C=C2/C(C)=C(CC(=O)NCc3cccnc3)c3cc(F)ccc32)cc1 | 4.83 µM | 18.5 µM | 7.36 µM
CSc1ccc(/C=C2/C(C)=C(CC(=O)NCCN3CCCCC3)c3cc(F)ccc32)cc1 | 1.65 µM | 5.36 µM | 5.42 µM
CSc1ccc(/C=C2/C(C)=C(CC(=O)NCCC(C)C)c3cc(F)ccc32)cc1 | > 50 µM | > 50 µM | > 50 µM
CC1=C(CC(=O)N(C)CCN(C)S(=O)(=O)c2ccc(C)cc2)c2cc(F)ccc2/C1=C\c1ccc([S+](C)[O-])cc1 (stereo unspecified) | 6.18 µM | 11 µM | 17.8 µM
CC1=C(CC(=O)N2CCC[C@H]2CN2CCCC2)c2cc(F)ccc2/C1=C\c1ccc([S+](C)[O-])cc1 (stereo partly specified) | 20.2 µM | > 50 µM | > 50 µM
CC1=C(CC(=O)N(C)CCN(C)S(=O)(=O)c2ccccc2)c2cc(F)ccc2/C1=C\c1ccc([S+](C)[O-])cc1 (stereo unspecified) | 6.09 µM | 8.2 µM | 12.2 µM
COc1cc(/C=C2/C(C)=C(CC(=O)NCCC(C)C)c3cc(F)ccc32)cc(OC)c1OC | 5.24 µM | 8.2 µM | 8.73 µM
CC1=C(CC(=O)N2CCN(c3ccncc3)CC2)c2cc(F)ccc2/C1=C\c1ccc([S+](C)[O-])cc1 (stereo unspecified) | 9.2 µM | 21.9 µM | 22.7 µM
CC1=C(CC(=O)NCCC(C)C)c2cc(F)ccc2/C1=C\c1nc2ccccc2s1 | > 50 µM | > 50 µM | 24.2 µM
CSc1ccc(/C=C2/C(C)=C(CC(=O)NCc3ccco3)c3cc(F)ccc32)cc1 | 2.08 µM | 13 µM | 3.4 µM
CSc1ccc(/C=C2/C(C)=C(CC(=O)N(C)CCN(C)S(=O)(=O)c3ccc(C)cc3)c3cc(F)ccc32)cc1 | 12.9 µM | > 50 µM | > 50 µM
COC(=O)[C@@H](C)NC(=O)CC1=C(C)/C(=C/c2ccc(SC)cc2)c2ccc(F)cc21 | 16.2 µM | 44.2 µM | 32 µM
CSc1ccc(/C=C2/C(C)=C(CC(=O)NN3CCN(C)CC3)c3cc(F)ccc32)cc1 | 1.64 µM | 4.45 µM | 4.1 µM
CSc1ccc(/C=C2/C(C)=C(CC(=O)N(C)CCN(C)C(=O)[C@@H](N)C(C)C)c3cc(F)ccc32)cc1 | 3.72 µM | 7.08 µM | 7.33 µM
CC1=C(CC(=O)N2CCC(N3CCCCC3)CC2)c2cc(F)ccc2/C1=C\c1ccc([S+](C)[O-])cc1 (stereo unspecified) | > 50 µM | > 50 µM | > 50 µM
CSc1ccc(/C=C2/C(C)=C(CC(=O)NCc3ccccn3)c3cc(F)ccc32)cc1 | 10.3 µM | 13.6 µM | 13.7 µM
CC1=C(CC(=O)N(C)CCN(C)S(=O)(=O)c2cccc3c(N(C)C)cccc23)c2cc(F)ccc2/C1=C\c1ccc([S+](C)[O-])cc1 (stereo unspecified) | 10.6 µM | 9.2 µM | > 50 µM
COC(=O)[C@H](Cc1cnc[nH]1)NC(=O)CC1=C(C)/C(=C/c2ccc(SC)cc2)c2ccc(F)cc21 | 23 µM | > 50 µM | > 50 µM
CCS(=O)(=O)N(C)CCN(C)C(=O)CC1=C(C)/C(=C/c2ccc([S+](C)[O-])cc2)c2ccc(F)cc21 (stereo unspecified) | 42.6 µM | > 50 µM | > 50 µM
CC1=C(CC(=O)NCc2ccco2)c2cc(F)ccc2/C1=C\c1nc2ccccc2s1 | 5.48 µM | 26.4 µM | 6.7 µM
CSc1ccc(/C=C2/C(C)=C(CC(=O)N3CCC(N4CCCCC4)CC3)c3cc(F)ccc32)cc1 | 1.06 µM | 4.06 µM | 2.61 µM
CC1=C(CC(=O)N(C)CCN(C)S(C)(=O)=O)c2cc(F)ccc2/C1=C\c1ccc([S+](C)[O-])cc1 (stereo unspecified) | 12.4 µM | 42.6 µM | 12.5 µM
CSc1ccc(/C=C2/C(C)=C(CC(=O)N(C)CCN(C)S(C)(=O)=O)c3cc(F)ccc32)cc1 | 4.04 µM | 15.5 µM | 11.6 µM
